Measured values of several laboratories.
Lines come from different studies, so protocols differ.
Cell line: A549
Effect on: cell growth or viability

The IC50 of `Cc1cc(NS(=O)(=O)c2ccc(NC(=O)/C(C#N)=C/c3ccc(N4CCOCC4)cc3)cc2)no1` is reported as 109 µM (MTT; 48 h).
The IC50 of `CC(C)CCn1cnc2ccc(-c3ccc4sc(NC(=O)Nc5ccc(F)cc5)nc4c3)cc2c1=O` is reported as 2.39 µM (MTT; 72 h).
The IC50 of `O=C(O)c1ccc(NCc2cccc(C(F)(F)F)c2)cc1` is reported as greater than 100 µM (resazurin; 72 h).
The IC50 of `COC(=O)c1cc(C(C)=NNc2nc(-c3ccc(C)cc3)cs2)ccc1O` is reported as 9.61 µM (MTT; 96 h).
`NS(=O)(=O)c1ccc(-n2nc(C(=O)NN3C(=O)CCC3=O)cc2-c2ccccc2)cc1` has an IC50 of 24 µM (fluorescence; 48 h).
`Cc1ccc(CNC(=S)N/N=C/c2ccc(N3CCC(O)CC3)cc2)cc1` gave an IC50 of 3.28 µM (MTT; 24 h).
`CC(C)[C@@H]1NC(=O)[C@@H](CCCCN)NC(=O)[C@H]([C@@H](C)O)NC(=O)[C@@H](CCCN)NC(=O)[C@H](Cc2ccccc2)NC(=O)[C@@H](Cc2ccccc2)NC1=O` gave an IC50 of greater than 100 µM (ATP luminescence; 72 h).
`NNc1nc2ccc(Br)cc2c(=O)n1-c1ccccc1` has an IC50 of 53.5 µM (MTT; 48 h).
With `CCCn1cnc2ccc(-c3ccc(N4CCCCCCC4=O)nc3)cc2c1=O` the IC50 was greater than 10 µM (CCK-8; 72 h).
`CN(C)C(=O)Nc1nc2c(Cl)cc(Cl)cc2c(=O)n1-c1ccccc1` has an IC50 of greater than 200 µM (MTT; 48 h).
The IC50 of `CN1CCC(NC2CCc3[nH]c4c(C(N)=O)ccc(-c5ccccc5Cl)c4c3C2)CC1` (centres unmarked) is reported as 0.0301 µM.
With `O=C(Nc1ccc(-c2ccc3ncn(Cc4ccccc4)c(=O)c3c2)cn1)C1CC1` the IC50 was greater than 10 µM (CCK-8; 72 h).
For `O=C(Nc1ccc(Cl)cc1)Nc1nc2cc(-c3ccc4ncn(Cc5ccccc5)c(=O)c4c3)ccc2s1`, the IC50 was greater than 20 µM (MTT; 72 h).
The IC50 of `CCCn1cnc2ccc(-c3ccc(NC(=O)CNC(C)C)nc3)cc2c1=O` is reported as greater than 10 µM (CCK-8; 72 h).
The IC50 of `CNC(=O)c1cc(Oc2ccc(NC(=O)Nc3ccc(Cl)c(C(F)(F)F)c3)cc2)ccn1` is reported as 2.92 µM (MTT; 24 h).
`O=C(Nc1ccc(F)cc1)Nc1nc2cc(-c3ccc4ncn(CCN5CCOCC5)c(=O)c4c3)ccc2s1` gave an IC50 of 2.51 µM (MTT; 72 h).
The IC50 of `C/C(=N\CCNCC/N=C(\C)c1c(O)c2ccccc2oc1=O)c1c(O)c2ccccc2oc1=O` is reported as 8.75 µM (MTT; 48 h).
With `O=C(O)c1ccc(NCc2ccccc2)cc1` the IC50 was greater than 100 µM (resazurin; 72 h).
For `CCCn1cnc2ccc(-c3ccc4sc(NC(=O)Nc5ccc(F)cc5)nc4c3)cc2c1=O`, the IC50 was 0.44 µM (MTT; 72 h).
The IC50 of `CN1CCc2c(c3ccccc3n2Cc2ccc(C(=O)NO)cc2)C1` is reported as 27.8 µM (CCK-8; 48 h).
With `O=C(NCCc1ccccc1)Nc1nc2cc(-c3ccc4ncn(CCN5CCOCC5)c(=O)c4c3)ccc2s1` the IC50 was 4.92 µM (MTT; 72 h).
The IC50 of `C[C@@H]1C[C@H]2[C@@H]3CCC4=CC(=O)C=C[C@]4(C)[C@@]3(F)[C@@H](O)C[C@]2(C)[C@@]1(O)C(=O)CO` is reported as 348 µM (MTT; 48 h).
With `CC1=CC(=O)C(C(C)C)=CC1=O` the IC50 was 11.1 µM (SRB; 48 h).
For `CN(C)c1ccc(CNc2ccc(C(=O)O)cc2)cc1`, the IC50 was greater than 100 µM (resazurin; 72 h).
The IC50 of `CCCCC(=O)Nc1ccc(-c2ccc3ncn(CCCC)c(=O)c3c2)cn1` is reported as 0.87 µM (CCK-8; 72 h).
For `CN(C)c1ccc(Nc2nc(-c3ccncc3)nc3c2CC(N)CC3)cc1` (centres unmarked), the IC50 was 17.1 µM (MTT).
For `O=C(C=Cc1cccs1)c1ccc(OCCCOc2ccc(C(=O)C=Cc3cccs3)cc2)cc1`, the IC50 was 115 µM (MTT; 48 h).
For `CC#CCn1cnc2ccc(-c3ccc(NC(=O)CCCC)nc3)cc2c1=O`, the IC50 was greater than 10 µM (CCK-8; 72 h).
For `Cc1cc(C)cc(NC(=O)Nc2nc3cc(-c4ccc5ncn(Cc6ccccc6)c(=O)c5c4)ccc3s2)c1`, the IC50 was greater than 20 µM (MTT; 72 h).
`Fc1ccc(NC(=S)N/N=C/c2cccc3cc4ccccc4nc23)cc1` has an IC50 of greater than 50 µM (MTT; 48 h).
`CCNC(=O)Nc1nc2cc(-c3ccc4ncn(Cc5ccccc5)c(=O)c4c3)ccc2s1` gave an IC50 of 11 µM (MTT; 72 h).
The IC50 of `CCCCn1cnc2ccc(-c3ccc(NC(=O)Nc4ccc(C(F)(F)F)cc4)nc3)cc2c1=O` is reported as greater than 10 µM (CCK-8; 72 h).
For `O=C(N[C@@H](CSCc1ccc([N+](=O)[O-])cc1)C(=O)NO)c1ccccc1`, the IC50 was 48.2 µM (MTT; 48 h).
For `CCCn1cnc2ccc(-c3ccc(NC(=O)c4ccccc4)nc3)cc2c1=O`, the IC50 was 0.12 µM (CCK-8; 72 h).
With `COc1cc([C@@H]2c3cc4c(cc3[C@@H](O[C@@H]3O[C@@H]5CO[C@@H](C)O[C@H]5[C@H](O)[C@H]3O)[C@H]3COC(=O)[C@H]23)OCO4)cc(OC)c1O` the IC50 was 14.3 µM (MTT; 48 h).
`CCCCCC(=O)Nc1ccc(-c2ccc3ncn(CCC)c(=O)c3c2)cn1` gave an IC50 of 0.17 µM (CCK-8; 72 h).
With `COc1cccc(NC(=O)Cn2cc(COc3ncnc4[nH]cnc34)nn2)c1` the IC50 was 30.2 µM (MTT).
`NS(=O)(=O)c1ccc(-n2nc(C(=O)NN=Cc3ccccc3O)cc2-c2ccccc2)cc1` has an IC50 of 9.25 µM (fluorescence; 48 h).
For `C/C(=N\N=C(/C)c1c(O)c2ccccc2oc1=O)c1c(O)c2ccccc2oc1=O`, the IC50 was 39.5 µM (MTT; 48 h).
`O=c1[nH]cc(F)c(=O)[nH]1` gave an IC50 of 11.8 µM (MTT; 48 h).
For `COc1ccc(NC(=O)Nc2nc3cc(-c4ccc5ncn(CCN6CCOCC6)c(=O)c5c4)ccc3s2)cc1`, the IC50 was 1.4 µM (MTT; 72 h).
For `Cc1c2c(nn1C)CSCc1cc(n(C)n1)CSc1cc(c3ccccc3c1)OCCCc1c(C(=O)O)n(C)c3c-2c(Cl)ccc13`, the IC50 was 50 µM (CCK-8).
`COc1cc([C@@H]2c3cc4c(cc3[C@@H](O[C@@H]3O[C@@H]5CO[C@@H](C)O[C@H]5[C@H](O)[C@H]3O)[C@H]3COC(=O)[C@H]23)OCO4)cc(OC)c1O` gave an IC50 of 0.3 µM (SRB; 72 h).
For `O=C(O)c1ccc(NCc2cccc(O)c2)cc1`, the IC50 was greater than 100 µM (resazurin; 72 h).
